This note sets out measurements from the RNAGym collection of RNA variant scans (doi:10.1126/science.aae0568).

First the molecules themselves.
B1: tRNA (parent)
chain: GUUCCGUUGGCGUAAUGGUAACGCGUCUCCCUCCUAAGGAGAAGACUGCGGGUUCGAGUCCCGUACGGAACG

Variants at the floor of the assay were thinned out.

Variants of B1 are the subject of this data set. The data set is described as follows: yeast fitness relative to wild type (ratio to wild type); higher = fitter; tRNA-Arg(CCU), competitive growth, 37 C, YPD. The procedure, abridged: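 Changes in genotype frequencies gave Darwinian fitness relative to wild type. Frequencies were read by 100-nucleotide paired-end sequencing of gene amplicons before and after pooled Saccharomyces cerevisiae strains, carrying tRNA-Arg(CCU) gene variants at the native locus, were competed in YPD at 37°C for 24 hours in six replicates. A genotype was kept only with ≥ 100 starting reads, and estimates < 0.5 were set to 0.5.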
In the case of GUUCCGUUGGCGUAAUGGUAACGCGUCUCCCUCCUCAGGAGAAGACUGCGGGUUCGAGUCCAGUACAGAGCG [A36C C62A G67A A70G], the yeast fitness was not above 0.5. For GUUCCGUUGGCGUAAUGGUAACGCGUCUCCCUCCUGAGGAGUAGACUGCGGGCUCGAGUCCCGUACGGAACG [A36G A42U U53C], the yeast fitness was not above 0.5. As for GUUCCGUUGGCGUAAUGGUAACGCGUCUCCCUCCUGAGGAGGAGACUGCGGGUUCGAGUCCCGUACGGAGCG [A36G A42G A70G], the figure is 0.54; as for GUUCCGUUGGCGUAAUGGUAACGCGUCUCCCUCCUGAGGAGCAGACUGCGGGUUCGAGUCCCGUACCGCACG [A36G A42C G67C A69C], 0.559. The value for GUUCCGUUGGCGUAAUGGUAACGCGUCUCCCUCCUCAGGAGAAGACACCGGGUUCGAGUCCGGUACGGAACG [A36C U47A G48C C62G] was not above 0.5; that for GUUCCGUUGGCGUAAUGGUAACGCGUCUCCCUCCUGAGGAGAUGACUCCGGGUUCGAGUCCCGUACGGAACG [A36G A43U G48C] was 0.556; that for GUUCCGUUGGCGUAAUGGUAACGCGUCUCCCUCCUCAGGAGAAGACUGCGGGUUCGAGUCCCGUACUGAACG [A36C G67U] was 0.596. As for GUUCCGUUGGCGUAAUGGUAACGCGUCUCCCUCCUCAGGAGAAGACUGCGGGUUCGAGUCCCGUACCGAACG [A36C G67C], the figure is 0.537; as for GUUCCGUUGGCGUAAUGGUAACGCGUCUCCCUCCUGAGGAGACGGCUGCGGGUUCGAGUCCCGUACGGAACG [A36G A43C A45G], 0.906. As for GUUCCGUUGGCGUAAUGGUAACGCGUCUCCCUCCUGAGGAGCUGAAUGCGGGUUCGAGUCCCGUACGGAACG [A36G A42C A43U C46A], the yeast fitness was 0.861. As for GUUCCGUUGGCGUAAUGGUAACGCGUCUCCCUCCUCAGGAGAAGACUGCGGGUUCGAGCCCCGUGCGGAACG [A36C U59C A65G], the yeast fitness was not above 0.5.

Take GUUCCGUUGGCGUAAUGGUAACGCGUCUCCCUCCUCAGGAGAAGACCGCGGGUUCGAGUCCCGUACGGAACG [A36C U47C]: the yeast fitness amounted to 0.674. Take GUUCCGUUGGCGUAAUGGUAACGCGUCUCCCUCCUCAGGAGAAGACUCCGGGCUCGAGUCCCGUACGGACCG [A36C G48C U53C A70C]: the yeast fitness is not above 0.5. Turning to GUUCCGUUGGCGUAAUGGUAACGCGUCUCCCUCCUGAGGAGUAGACUGCGGGUUCGAGUCCCGUACGGAACG [A36G A42U], the yeast fitness was determined as 0.902. As for GUUCCGUUGGCGUAAUGGUAACGCGUCUCCCUCCUGAGGAGCAGACUGCGGGUUCGAGUCCCGUACGGAACG [A36G A42C], the figure is 0.976; as for GUUCCGUUGGCGUAAUGGUAACGCGUCUCCCUCCUCAGGAGAAGACUGCGGGUUAGAGUCCCGUACGGAACG [A36C C55A], not above 0.5. As for GUUCCGUUGGCGUAAUGGUAACGCGUCUCCCUCCUCAGGAGAAGACUGCGGGUUGGAGUCCCGUACGGAACG [A36C C55G], the figure is 0.556; as for GUUCCGUUGGCGUAAUGGUAACGCGUCUCCCUCCUGAGGAGAGGACUGCGGGUUCGAGUCCAGUACGGAACG [A36G A43G C62A], 0.553. Turning to GUUCCGUUGGCGUAAUGGUAACGCGUCUCCCUCCUGAGGAGACGACUGCGGGUUCGAGUCCCGCACGGAACG [A36G A43C U64C], the yeast fitness worked out at 0.687. GUUCCGUUGGCGUAAUGGUAACGCGUCUCCCUCCUCAGGAGAAGACUGCGGGUUCGAGUCCUGUACGGAACG [A36C C62U]: the yeast fitness stood at 0.583. Turning to GUUCCGUUGGCGUAAUGGUAACGCGUCUCCCUCCUCAGGAGAAGACUGCAGGUUAGAGUCCCGUACGGAACG [A36C G50A C55A], the yeast fitness was found to be 0.766. The value for GUUCCGUUGGCGUAAUGGUAACGCGUCUCCCUCCUCAGGAGAAGACUGCCGGUUCGAGUCCCCUACGGAACG [A36C G50C G63C] was 0.652; that for GUUCCGUUGGCGUAAUGGUAACGCGUCUCCCUCCUCAGAAGAAGACUGCGGGUUCGAGUCCCGUACGGAACG [A36C G39A] was not above 0.5. The value for GUUCCGUUGGCGUAAUGGUAACGCGUCUCCCUCCUCAGGAGAAGACUGCGGGUUCAAGUCCCGUACGGAACG [A36C G56A] was 0.61; that for GUUCCGUUGGCGUAAUGGUAACGCGUCUCCCUCCUCAGGAGAAGACUGCGGGUUCCAGUCCCGUACGGAACG [A36C G56C] was 0.793.

In the case of GUUCCGUUGGCGUAAUGGUAACGCGUCUCCCUCCUCAGGAGAAGACUGCCGGUUCGAGUCCCGUACGGAACG [A36C G50C], the yeast fitness was 0.54. The value for GUUCCGUUGGCGUAAUGGUAACGCGUCUCCCUCCUGAGGCGGAGACUGCGGGUUCGAGUCCCGUACGGAACG [A36G A40C A42G] was 0.768; that for GUUCCGUUGGCGUAAUGGUAACGCGUCUCCCUCCUCAGGAGAAGACUGCGGGUUCCAGUCCCGUAUGGAACG [A36C G56C C66U] was not above 0.5.

Consider GUUCCGUUGGCGUAAUGGUAACGCGUCUCCCUCCUGGGGAGAAGACUGCGGGUUCGACUCCCGUACGGAACG [A36G A37G G58C], for which the yeast fitness turned out to be 0.649. As for GUUCCGUUGGCGUAAUGGUAACGCGUCUCCCUCCUCAGGAGAAGACUGGGGGUUCGAGUCGGGUACGGAACG [A36C C49G C61G C62G], the figure is not above 0.5. The value for GUUCCGUUGGCGUAAUGGUAACGCGUCUCCCUCCUGGGGAGAAGCCUGCGCGUUCGAGGCCCGUACGGAACG [A36G A37G A45C G51C U59G] was not above 0.5; that for GUUCCGUUGGCGUAAUGGUAACGCGUCUCCCUCCUCAGGAGAAGACUGCGGGUUCGACUCCCGUACGGAACG [A36C G58C] was 0.618; that for GUUCCGUUGGCGUAAUGGUAACGCGUCUCCCUCCUGUGGAGUAGACUGCGGGUUCGAGUCCCGUACGGAGCG [A36G A37U A42U A70G] was not above 0.5. GUUCCGUUGGCGUAAUGGUAACGCGUCUCCCUCCUCAAGAGAAGACUGCGGGUCCGAAUCCCGUACGGAACG [A36C G38A U54C G58A]: the yeast fitness was not above 0.5. As for GUUCCGUUGGCGUAAUGGUAACGCGUCUCCCUCCUCAGGAGAAGACUGCGGGGUCGAGUCCCGUACGGAACG [A36C U53G], the figure is not above 0.5; as for GUUCCGUUGGCGUAAUGGUAACGCGUCUCCCUCCUGAGGAGGAGACUGCGGGUUAGAGUCCCGUACGGAACG [A36G A42G C55A], not above 0.5; as for GUUCCGUUGGCGUAAUGGUAACGCGUCUCCCUCCUCAGGAAAAGACUGCGGGCUCGAGUCCCGUACGGAACG [A36C G41A U53C], 0.56. The value for GUUCCGUUGGCGUAAUGGUAACGCGUCUCCCUCCUCAGGAGAAGACUGCGGGUUCGAGUCGCGUACGGACCG [A36C C61G A70C] was 0.569.
